According to ChEMBL document CHEMBL1143827, “In vitro activity of 2,4-diamino-6-[2-(phosphonomethoxy)ethoxy]-pyrimidine against multidrug-resistant hepatitis B virus mutants” (Antimicrob Agents Chemother, 2007):

Key:
[1] = test system: Hepatitis B virus; assay: Fold resistance, ratio of Lamivudine -adenofir-resistant with HBV reverse transcriptase V173L/L180M/A181V/M204V mutant to wildtype HBV genotype E; assay type: functional
In short: (§1)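 Each mutant and its corresponding wild-type strain were transfected into Huh7 cells and treated in parallel with the same drug concentration range, with HBV DNA read by Southern blot. Fold resistance = mutant EC50 / corresponding wild-type EC50. Uses means of at least three independent experiments, each in triplicate.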

[2] = test system: Hepatitis B virus; assay: Fold resistance, ratio of EC50 for lamivudine-adefovir-resistant HBV with reverse transcriptase L180M/M204V/N236T mutant to EC50 for wild-type HBV; assay type: functional; in short: as §1
[3] = Effect on cell viability in human Huh7 cells; assay type: cell-based, Huh-7
In short: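 Huh7 cells were exposed to drug, and viability was read as neutral red dye uptake. CC50 is the concentration that cut uptake by 50%, given as mean ± SD of three independent experiments run in quadruplicate.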

[4] = test system: Hepatitis B virus; assay: Fold resistance, ratio of Lamivudine -adenofir-resistant HBV with reverse transcriptase V173L/L180M/A181V mutant to wildtype HBV genotype E; assay type: functional; in short: as §1
[5] = test system: Hepatitis B virus; assay: Antiviral activity against wild type HBV assessed as inhibition of replication; assay type: functional, organism-based
In short: (§2)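 Huh7 hepatoma cells were transiently transfected with plasmids carrying 1.1 genome units of wild-type HBV under a chicken beta-actin promoter, then treated with drug across a range starting at 0 μM (up to 100 μM for some drugs). Intracellular HBV DNA was purified and analysed by Southern blot to derive EC50. Values are means of at least three independent experiments, each run in triplicate.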

[6] = test system: Hepatitis B virus; assay: Antiviral activity against entecavir-resistant HBV with reverse transcriptase L180M/S202G/M204V mutant; assay type: functional, organism-based
In short: (§3)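 Huh7 cells transiently transfected with plasmids carrying 1.1 genome units of mutant or wild-type HBV under the chicken beta-actin promoter. Drug range was 0 to 100 μM for PMEO-DAPym, lamivudine, adefovir and tenofovir. Intracellular HBV DNA was purified and analysed by Southern blot to give EC50. Values are means of at least three independent experiments, each run in triplicate.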

[7] = test system: Hepatitis B virus; assay: Antiviral activity against wild type HBV genotype H assessed as inhibition of replication; assay type: functional, organism-based; in short: as §2
[8] = test system: Hepatitis B virus; assay: Fold resistance, ratio of EC50 for adenofir-resistant HBV with reverse transcriptase N236T mutant to EC50 for wild-type HBV; assay type: functional; in short: as §1
[9] = test system: Hepatitis B virus; assay: Antiviral activity against lamivudine-adenofir-resistant HBV with reverse transcriptase V173L/L180M/A181V mutant; assay type: functional, organism-based; in short: as §3
[10] = test system: Hepatitis B virus; assay: Antiviral activity against Lamivudine -adenofir-resistant HBV with reverse transcriptase V173L/L180M/A181V/M204V mutant; assay type: functional, organism-based; in short: as §3
[11] = test system: Hepatitis B virus; assay: Fold resistance, ratio of lamivudine-resistant HBV with reverse transcriptase V173L/L180/M204V mutant to wild-type HBV genotype H; assay type: functional; in short: as §1
[12] = test system: Hepatitis B virus; assay: Fold resistance, ratio of EC50 for lamivudine-resistant HBV with reverse transcriptase L180M/M204V mutant to EC50 for wild-type HBV; assay type: functional; in short: as §1
[13] = test system: Hepatitis B virus; assay: Antiviral activity against lamivudine-resistant HBV with reverse transcriptase L180M/A181V mutant; assay type: functional, organism-based; in short: as §3
[14] = test system: Hepatitis B virus; assay: Fold resistance, ratio of lamivudine -adenofir-resistant with HBV reverse transcriptase V173L/L180M/A181V/M204V/N236T mutant to wild-type HBV genotype E; assay type: functional; in short: as §1
[15] = test system: Hepatitis B virus; assay: Antiviral activity against lamivudine-resistant HBV with reverse transcriptase L180M/M204V mutant; assay type: functional, organism-based; in short: as §3
[16] = test system: Hepatitis B virus; assay: Fold resistance, ratio of Lamivudine -adenofir-resistant with HBV reverse transcriptase V173L/L180M/A181V/N236T mutant to wildtype HBV genotype E; assay type: functional; in short: as §1
[17] = test system: Hepatitis B virus; assay: Antiviral activity against lamivudine-resistant HBV with reverse transcriptase L180M/M204V mutant assessed as inhibition of replication; assay type: functional, organism-based; in short: as §3
[18] = test system: Hepatitis B virus; assay: Fold resistance, ratio of lamivudine-resistant HBV with reverse transcriptase L180M/A181V mutant to wild-type HBV genotype E; assay type: functional; in short: as §1
[19] = test system: Hepatitis B virus; assay: Antiviral activity against lamivudine-resistant HBV with reverse transcriptase V173L/L180/M204V mutant; assay type: functional, organism-based; in short: as §3
[20] = test system: Hepatitis B virus; assay: Antiviral activity against lamivudine-adefovir-resistant HBV with reverse transcriptase L180M/M204V/N236T mutant assessed as inhibition of replication; assay type: functional, organism-based; in short: as §3
[21] = test system: Hepatitis B virus; assay: Fold resistance, ratio of entecavir-resistant HBV with reverse transcriptase L180M/S202G/M204V mutant to wild-type HBV genotype H; assay type: functional; in short: as §1
[22] = test system: Hepatitis B virus; assay: Fold resistance, ratio of lamivudine-resistant HBV with reverse transcriptase L180M/M204V mutant to wild-type HBV genotype E; assay type: functional; in short: as §1
[23] = test system: Hepatitis B virus; assay: Antiviral activity against wild type HBV genotype E assessed as inhibition of replication; assay type: functional, organism-based; in short: as §2
[24] = test system: Hepatitis B virus; assay: Antiviral activity against Lamivudine -adenofir-resistant HBV with reverse transcriptase V173L/L180M/A181V/M204V/N236T mutant; assay type: functional, organism-based; in short: as §3
[25] = test system: Hepatitis B virus; assay: Antiviral activity against adenofir-resistant HBV with reverse transcriptase N236T mutant assessed as inhibition of replication; assay type: functional, organism-based; in short: as §3
[26] = test system: Hepatitis B virus; assay: Inhibition of wild type HBV replication in Huh7 cells; assay type: functional, organism-based; conditions: Huh-7; in short: as §2
[27] = test system: Hepatitis B virus; assay: Antiviral activity against lamivudine-adenofir-resistant HBV with reverse transcriptase V173L/L180M/A181V/N236T mutant; assay type: functional, organism-based; in short: as §3

Row | Compound | Ratio EC50 [1] | Ratio EC50 [2] | CC50 [3] [µM] | Ratio EC50 [4] | EC50 [5] [µM] | EC50 [6] [µM] | EC50 [7] [µM] | Ratio EC50 [8] | EC50 [9] [µM] | EC50 [10] [µM] | Ratio EC50 [11] | Ratio EC50 [12] | EC50 [13] [µM] | Ratio EC50 [14] | EC50 [15] [µM] | Ratio EC50 [16] | EC50 [17] [µM] | Ratio EC50 [18] | EC50 [19] [µM] | EC50 [20] [µM] | further results
1 | Nc1ccn([C@@H]2CS[C@H](CO)O2)c(=O)n1 [LAMIVUDINE] | >1000 | >40 | > 1000 | 1000 | 2.48 | > 100 | 0.64 | 1.06 | 100 | > 100 | >156 | >40 | 80 | >1000 | > 100 | >1000 | > 100 | 800 | > 100 | > 100 | Ratio EC50 [21]: >156; Ratio EC50 [22]: >1000; EC50 [23]: 0.1 µM; EC50 [24]: > 100 µM; EC50 [25]: 2.65 µM; EC50 [26]: 1 µM; EC50 [27]: > 100 µM
2 | C[C@H](Cn1cnc2c(N)ncnc21)OCP(=O)(O)O [TENOFOVIR ANHYDROUS] | 1.8 | 4.4 | > 1000 | 1.6 | 10.3 | 27 | 13.6 | 4.5 | 42 | 45 | 1.2 | 3.4 | 36 | 1.8 | 27 | 1.1 | 35.2 | 1.4 | 16 | 45.5 | Ratio EC50 [21]: 2; Ratio EC50 [22]: 1.1; EC50 [23]: 25 µM; EC50 [24]: 46 µM; EC50 [25]: 46 µM; EC50 [26]: 16 µM; EC50 [27]: 28 µM
3 | Nc1cc(OCCOCP(=O)(O)O)nc(N)n1 | 3.2 | 1.4 | > 1000 | 4.3 | 4 | 4.5 | 4.4 | 1.1 | 24 | 18 | 0.9 | 1.2 | 27 | 2.1 | 5.3 | 5.1 | 4.7 | 4.8 | 4.1 | 5.7 | Ratio EC50 [21]: 1; Ratio EC50 [22]: 0.9; EC50 [23]: 5.6 µM; EC50 [24]: 12 µM; EC50 [25]: 4.5 µM; EC50 [26]: 4.9 µM; EC50 [27]: 29 µM
4 | C=C1[C@H](CO)[C@@H](O)C[C@@H]1n1cnc2c(=O)[nH]c(N)nc21.O [ENTECAVIR] | >=800 | 6.25 | 125 | 50 | 0.8 | 18 | 0.09 | 0.88 | 2.75 | ≥ 50 | 43 | 6.25 | 1.5 | 461 | 10.5 | 9 | 5 | 28 | 3.7 | 5 | Ratio EC50 [21]: 210; Ratio EC50 [22]: 175; EC50 [23]: 0.06 µM; EC50 [24]: 25.4 µM; EC50 [25]: 0.7 µM; EC50 [26]: 0.3 µM; EC50 [27]: 0.5 µM
5 | CC(C)(C)C(=O)OCOP(=O)(COCCn1cnc2c(N)ncnc21)OCOC(=O)C(C)(C)C [ADEFOVIR DIPIVOXIL] | 4 | 6.3 | 365 | 4.8 | 15.8 | 15 | 13.6 | 3.2 | 48 | 40 | 0.7 | 0.98 | 27 | 7.7 | 15 | >10 | 15.5 | 2.7 | 9.8 | 100 | Ratio EC50 [21]: 1.1; Ratio EC50 [22]: 1.5; EC50 [23]: 10 µM; EC50 [24]: 77 µM; EC50 [25]: 50.3 µM; EC50 [26]: 13 µM; EC50 [27]: > 100 µM
